In ChEMBL document CHEMBL5678806, “NMS-P937, an orally available, specific small-molecule polo-like kinase 1 inhibitor with antitumor activity in solid and hematologic malignancies” (Mol Cancer Ther, 2012):
Calls of active or inactive are those of the source. The rule behind the calls is not given here.

Experiments:
[1] = system: A2780; experiment: In vivo inhibition of PLK1 in human A2780 cells xenografted in nu/nu mouse assessed as decreased TCTP phosphorylation on Ser46 at 60 mg/kg, po administered for 6 to 12 hrs by immunohistochemistry analysis; format: functional, organism-based; conditions: time lower 6.0 hrs, time upper […]
[2] = system: HL-60; experiment: Antitumor activity against human HL-60 cells xenografted in nu/nu mouse assessed as efficacy parameter L0 at 60 mg/kg, po administered for 10 days relative to control; format: functional; conditions: time 10 day
[3] = system: KM12; experiment: Antiproliferative activity against human KM12 cells assessed as inhibition of cell growth incubated for 72 hrs by cell-titer glo assay; format: functional, cell-based; conditions: KM12, 72 h
Procedure, shortened: (§1)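 Cells seeded at 10,000–30,000/cm² (adherent) or 100,000/mL (nonadherent) in medium with 10% fetal calf serum; after 24 h, treated in duplicate with serial dilutions for 72 h. Viable cell number read by CellTiter-Glo luminescence; IC50 from sigmoidal fit; at least two independent experiments.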

[4] = target: Insulin receptor (Homo sapiens, UniProt P06213); experiment: Inhibition of N-terminal His6-tagged recombinant human IR (1005 to 1310 residues) expressed in baculovirus infected Sf21 cells assessed as residual activity at 1 uM relative to control
[5] = Half-life in Sprague-Dawley rat at 10 mg/kg, iv by LC-MS analysis; format: ADME, organism-based; conditions: in vivo
[6] = target: Vascular endothelial growth factor receptor 2 (Homo sapiens, UniProt P35968); experiment: Inhibition of VEGFR2 (unknown origin) in presence of [gamma-33P]ATP
[7] = target: ALK tyrosine kinase receptor (Homo sapiens) (UniProt Q9UM73); experiment: Inhibition of N-terminal His6-tagged recombinant human ALK (1058 to end residues) expressed in baculovirus infected Sf21 cells assessed as residual activity at 1 uM relative to control
[8] = system: M14; experiment: Antiproliferative activity against human M14 cells assessed as inhibition of cell growth incubated for 72 hrs by cell-titer glo assay; format: functional, cell-based; conditions: M14, 72 h; procedure, shortened: as §1
[9] = target: Cytoplasmic tyrosine-protein kinase BMX (Homo sapiens) (UniProt P51813); experiment: Inhibition of recombinant human Bmx assessed as residual activity at 0.1 uM relative to control
[10] = system: U2OS; experiment: Effect on cell morphology in human U2OS cells expressing GFP/alpha-tubulin fusion protein assessed as aberrant number of spindle poles at 1 uM incubated for 24 hrs by laser scanning confocal microscopy analysis; format: functional, cell-based
[11] = system: SU-DHL-1; experiment: Antiproliferative activity against human SU-DHL-1 cells assessed as inhibition of cell growth incubated for 72 hrs by cell-titer glo assay; format: functional, cell-based; conditions: SU-DHL-1, 72 h
[12] = Toxicity in nu/nu mouse xenografted with human HCT-116 cells assessed as body weight loss at 45 mg/kg, iv administered for 3 days; format: organism-based; conditions: in vivo, 72 h, time 3 day
[13] = target: Ribosomal protein S6 kinase alpha-4 (Homo sapiens) (UniProt O75676); experiment: Inhibition of N-terminal His6-tagged recombinant human MSK2 (2 to end residues) expressed in baculovirus infected Sf21 cells assessed as residual activity at 1 uM relative to control
[14] = target: Cyclin-dependent kinase 2/cyclin E1 (Homo sapiens, UniProt P24941); experiment: Inhibition of CDK2/CycE (unknown origin) in presence of [gamma-33P]ATP; format: protein-complex assay
[15] = system: DU-145; experiment: Antiproliferative activity against human DU-145 cells assessed as inhibition of cell growth incubated for 72 hrs by cell-titer glo assay; format: functional, cell-based; conditions: DU-145, 72 h
Procedure, shortened: (§2)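 Cells seeded 10,000–30,000/cm² (adherent) or 100,000/mL (suspension) in medium with 10% fetal calf serum; after 24 h treated in duplicate with serial dilutions for 72 h. Viable cells read by CellTiter-Glo luminescence; IC50 from sigmoidal fit; at least two independent experiments.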

[16] = system: IGROV-1; experiment: Antiproliferative activity against human IGROV-1 cells assessed as inhibition of cell growth incubated for 72 hrs by cell-titer glo assay; format: functional, cell-based; conditions: IGROV-1, 72 h; procedure, shortened: as §1
[17] = target: PAS domain-containing serine/threonine-protein kinase (Homo sapiens) (UniProt Q96RG2); experiment: Inhibition of human PASK assessed as residual activity at 0.1 uM relative to control
[18] = Antitumor activity against human Acute myeloid leukemic cell xenografted in nu/nu mouse assessed as increase in median survival time at 120 mg/kg, po administered for 2 days and measured after 10 days in presence of cytarabine (reference value: 34 days); conditions: time 2 day
[19] = target: Tyrosine-protein kinase Lyn (Mus musculus) (UniProt P25911); experiment: Inhibition of N-terminal his6-tagged recombinant full-length mouse Lyn expressed in baculovirus infected Sf21 cells assessed as residual activity at 1 uM relative to control
[20] = Tmax in Sprague-Dawley rat at 10 mg/kg, po by LC-MS analysis; format: ADME, organism-based; conditions: in vivo
[21] = Antiproliferative activity against human CL-11 cells assessed as inhibition of cell growth incubated for 72 hrs by cell-titer glo assay; format: functional, cell-based; conditions: CL-11, 72 h; procedure, shortened: as §2
[22] = system: K562; experiment: Antiproliferative activity against human K562 cells assessed as inhibition of cell growth incubated for 72 hrs by cell-titer glo assay; format: functional, cell-based; conditions: K562, 72 h; procedure, shortened: as §1
[23] = target: ALK tyrosine kinase receptor (Homo sapiens) (UniProt Q9UM73); experiment: Inhibition of N-terminal His6-tagged recombinant human ALK (1058 to end residues) expressed in baculovirus infected Sf21 cells assessed as residual activity at 0.1 uM relative to control
[24] = system: SF-295; experiment: Antiproliferative activity against human SF-295 cells assessed as inhibition of cell growth incubated for 72 hrs by cell-titer glo assay; format: functional, cell-based; conditions: SF-295, 72 h
Procedure, shortened: (§3)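 Cells from ATCC or ECACC, kept in supplier-recommended medium with 1% penicillin-streptomycin at 37°C, 5% CO₂. Seeded at 10,000–30,000/cm² (adherent) or 100,000/mL (nonadherent) in medium with 10% fetal calf serum. Dosed after 24 h in duplicate with serial dilutions. Viable cells read by CellTiter-Glo 72 h later. IC50 from sigmoidal fit. At least two independent experiments.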

[25] = Antiproliferative activity against human SUPM2 cells assessed as inhibition of cell growth incubated for 72 hrs by cell-titer glo assay; format: functional, cell-based; conditions: SUP-M2, 72 h
[26] = system: SK-MEL-5; experiment: Antiproliferative activity against human SK-MEL-5 cells assessed as inhibition of cell growth incubated for 72 hrs by cell-titer glo assay; format: functional, cell-based; conditions: SK-MEL-5, 72 h
[27] = target: Protein-tyrosine kinase 6 (Homo sapiens, UniProt Q13882); experiment: Inhibition of BRK (unknown origin) in presence of [gamma-33P]ATP
[28] = target: Tyrosine-protein kinase Lyn (Homo sapiens, UniProt P07948); experiment: Inhibition of N-terminal his6-tagged recombinant full-length human Lyn expressed in Sf21 cells assessed as residual activity at 1 uM relative to control
[29] = system: NHDF; experiment: Induction of mitosis in human NHDF cells at 0.0001 to 100 uM incubated for >= 24 hrs followed by compound washout by cell titer glow assay; format: toxicity, cell-based; conditions: dose 0.0001-100 µM
[30] = system: MeWo; experiment: Antiproliferative activity against human MeWo cells assessed as inhibition of cell growth incubated for 72 hrs by cell-titer glo assay; format: functional, cell-based; procedure, shortened: as §3

Chain of ALK tyrosine kinase receptor (Homo sapiens) (Q9UM73 19-1620 limits assumed): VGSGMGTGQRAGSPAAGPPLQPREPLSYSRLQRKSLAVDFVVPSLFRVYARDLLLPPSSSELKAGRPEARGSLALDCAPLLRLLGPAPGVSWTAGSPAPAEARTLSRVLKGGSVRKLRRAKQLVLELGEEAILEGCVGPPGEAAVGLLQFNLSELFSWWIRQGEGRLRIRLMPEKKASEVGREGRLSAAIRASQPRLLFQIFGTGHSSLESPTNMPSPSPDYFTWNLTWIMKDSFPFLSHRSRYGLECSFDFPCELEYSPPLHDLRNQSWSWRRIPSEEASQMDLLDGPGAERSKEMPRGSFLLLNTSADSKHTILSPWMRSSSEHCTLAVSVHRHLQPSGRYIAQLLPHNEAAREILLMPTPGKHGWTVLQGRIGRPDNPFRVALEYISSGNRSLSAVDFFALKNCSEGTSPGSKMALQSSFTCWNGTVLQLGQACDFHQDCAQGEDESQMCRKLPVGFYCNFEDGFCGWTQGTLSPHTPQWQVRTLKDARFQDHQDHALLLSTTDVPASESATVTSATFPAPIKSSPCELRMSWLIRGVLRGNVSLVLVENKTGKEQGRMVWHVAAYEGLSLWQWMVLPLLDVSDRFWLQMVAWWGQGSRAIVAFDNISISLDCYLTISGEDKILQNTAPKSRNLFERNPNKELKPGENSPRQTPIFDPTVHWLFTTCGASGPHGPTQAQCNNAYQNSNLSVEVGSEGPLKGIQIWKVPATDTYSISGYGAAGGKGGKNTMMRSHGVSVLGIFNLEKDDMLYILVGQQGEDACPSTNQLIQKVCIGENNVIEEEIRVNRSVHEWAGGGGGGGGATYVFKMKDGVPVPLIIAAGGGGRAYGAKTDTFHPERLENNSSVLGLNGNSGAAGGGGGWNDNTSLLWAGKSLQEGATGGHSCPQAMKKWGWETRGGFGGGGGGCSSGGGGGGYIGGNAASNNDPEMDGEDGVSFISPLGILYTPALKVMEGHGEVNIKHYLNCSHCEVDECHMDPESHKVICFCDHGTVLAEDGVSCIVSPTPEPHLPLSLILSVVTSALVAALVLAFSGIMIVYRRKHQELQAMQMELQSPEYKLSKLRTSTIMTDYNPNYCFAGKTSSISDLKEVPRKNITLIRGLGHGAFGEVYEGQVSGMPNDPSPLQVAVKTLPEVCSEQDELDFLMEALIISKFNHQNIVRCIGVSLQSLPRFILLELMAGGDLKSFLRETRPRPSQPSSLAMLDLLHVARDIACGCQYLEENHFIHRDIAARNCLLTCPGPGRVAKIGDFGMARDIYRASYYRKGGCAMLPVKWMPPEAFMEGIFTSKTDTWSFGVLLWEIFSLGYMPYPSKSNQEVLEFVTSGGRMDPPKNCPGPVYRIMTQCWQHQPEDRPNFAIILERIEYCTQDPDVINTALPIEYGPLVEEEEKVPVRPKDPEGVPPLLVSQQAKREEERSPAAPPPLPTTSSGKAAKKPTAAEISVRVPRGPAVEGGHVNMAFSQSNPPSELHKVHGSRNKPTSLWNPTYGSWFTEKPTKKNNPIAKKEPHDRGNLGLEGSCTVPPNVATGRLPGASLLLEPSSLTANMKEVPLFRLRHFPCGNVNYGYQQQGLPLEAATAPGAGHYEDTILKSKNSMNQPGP
Chain of Ribosomal protein S6 kinase alpha-4 (Homo sapiens) (O75676 whole entry, looked up): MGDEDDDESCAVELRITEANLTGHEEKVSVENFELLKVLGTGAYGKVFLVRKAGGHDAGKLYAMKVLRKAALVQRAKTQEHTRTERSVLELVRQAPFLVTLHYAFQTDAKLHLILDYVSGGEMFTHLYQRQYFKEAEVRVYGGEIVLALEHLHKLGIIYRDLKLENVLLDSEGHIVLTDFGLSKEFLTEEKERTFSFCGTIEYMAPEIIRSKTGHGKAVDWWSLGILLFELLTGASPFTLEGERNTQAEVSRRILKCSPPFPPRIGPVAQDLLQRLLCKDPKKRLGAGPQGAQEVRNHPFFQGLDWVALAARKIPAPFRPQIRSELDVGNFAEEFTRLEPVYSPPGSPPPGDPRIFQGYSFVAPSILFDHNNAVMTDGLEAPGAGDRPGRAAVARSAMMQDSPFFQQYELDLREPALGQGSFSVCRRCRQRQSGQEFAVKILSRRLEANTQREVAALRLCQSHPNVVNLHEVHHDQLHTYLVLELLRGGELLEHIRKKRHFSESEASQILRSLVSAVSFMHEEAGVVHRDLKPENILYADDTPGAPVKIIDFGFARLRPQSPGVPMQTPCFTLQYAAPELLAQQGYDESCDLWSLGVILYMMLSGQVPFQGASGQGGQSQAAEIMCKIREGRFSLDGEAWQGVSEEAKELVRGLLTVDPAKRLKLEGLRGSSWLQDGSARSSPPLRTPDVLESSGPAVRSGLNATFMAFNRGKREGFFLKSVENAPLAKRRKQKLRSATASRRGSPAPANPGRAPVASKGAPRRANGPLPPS
Chain of Insulin receptor (P06213 28-758 limits assumed): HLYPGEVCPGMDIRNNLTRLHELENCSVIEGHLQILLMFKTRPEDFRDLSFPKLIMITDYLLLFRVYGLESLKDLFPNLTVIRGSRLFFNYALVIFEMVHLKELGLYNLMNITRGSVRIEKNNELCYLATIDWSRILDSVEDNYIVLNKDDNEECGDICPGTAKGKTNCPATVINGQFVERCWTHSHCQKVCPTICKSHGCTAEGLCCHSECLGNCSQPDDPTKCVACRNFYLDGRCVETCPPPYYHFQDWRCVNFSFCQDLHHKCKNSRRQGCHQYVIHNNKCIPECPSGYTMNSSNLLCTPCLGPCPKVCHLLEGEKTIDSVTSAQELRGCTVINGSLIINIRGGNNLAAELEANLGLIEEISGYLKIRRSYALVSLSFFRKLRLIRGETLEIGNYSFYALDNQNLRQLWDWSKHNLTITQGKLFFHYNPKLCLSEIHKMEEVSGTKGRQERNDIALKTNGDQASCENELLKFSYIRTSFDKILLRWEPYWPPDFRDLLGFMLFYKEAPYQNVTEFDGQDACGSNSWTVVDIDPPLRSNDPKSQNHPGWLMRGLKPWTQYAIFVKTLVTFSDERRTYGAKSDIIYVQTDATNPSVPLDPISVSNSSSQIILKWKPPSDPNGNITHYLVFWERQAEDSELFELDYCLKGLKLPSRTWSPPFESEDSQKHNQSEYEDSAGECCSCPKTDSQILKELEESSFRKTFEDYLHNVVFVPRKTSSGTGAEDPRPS
Chain of Insulin receptor (P06213 763-1382 limits assumed): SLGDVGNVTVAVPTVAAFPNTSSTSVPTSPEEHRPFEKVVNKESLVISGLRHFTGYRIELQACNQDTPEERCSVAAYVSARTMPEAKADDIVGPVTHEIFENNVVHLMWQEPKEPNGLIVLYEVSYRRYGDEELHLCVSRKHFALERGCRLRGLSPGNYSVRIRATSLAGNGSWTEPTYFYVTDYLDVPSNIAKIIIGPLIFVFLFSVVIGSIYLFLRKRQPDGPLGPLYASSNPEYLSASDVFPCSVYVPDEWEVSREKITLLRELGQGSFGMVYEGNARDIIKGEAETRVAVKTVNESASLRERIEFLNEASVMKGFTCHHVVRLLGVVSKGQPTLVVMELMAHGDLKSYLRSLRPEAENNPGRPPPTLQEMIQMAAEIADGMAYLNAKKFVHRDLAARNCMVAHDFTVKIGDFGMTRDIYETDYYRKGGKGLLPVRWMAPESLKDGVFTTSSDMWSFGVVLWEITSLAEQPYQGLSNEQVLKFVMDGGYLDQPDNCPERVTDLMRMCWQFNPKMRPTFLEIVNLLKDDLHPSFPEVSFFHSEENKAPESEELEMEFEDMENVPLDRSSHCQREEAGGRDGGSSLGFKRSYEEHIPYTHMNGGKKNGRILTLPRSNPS
Chain of PAS domain-containing serine/threonine-protein kinase (Homo sapiens) (Q96RG2 whole entry, the tested form may be a part): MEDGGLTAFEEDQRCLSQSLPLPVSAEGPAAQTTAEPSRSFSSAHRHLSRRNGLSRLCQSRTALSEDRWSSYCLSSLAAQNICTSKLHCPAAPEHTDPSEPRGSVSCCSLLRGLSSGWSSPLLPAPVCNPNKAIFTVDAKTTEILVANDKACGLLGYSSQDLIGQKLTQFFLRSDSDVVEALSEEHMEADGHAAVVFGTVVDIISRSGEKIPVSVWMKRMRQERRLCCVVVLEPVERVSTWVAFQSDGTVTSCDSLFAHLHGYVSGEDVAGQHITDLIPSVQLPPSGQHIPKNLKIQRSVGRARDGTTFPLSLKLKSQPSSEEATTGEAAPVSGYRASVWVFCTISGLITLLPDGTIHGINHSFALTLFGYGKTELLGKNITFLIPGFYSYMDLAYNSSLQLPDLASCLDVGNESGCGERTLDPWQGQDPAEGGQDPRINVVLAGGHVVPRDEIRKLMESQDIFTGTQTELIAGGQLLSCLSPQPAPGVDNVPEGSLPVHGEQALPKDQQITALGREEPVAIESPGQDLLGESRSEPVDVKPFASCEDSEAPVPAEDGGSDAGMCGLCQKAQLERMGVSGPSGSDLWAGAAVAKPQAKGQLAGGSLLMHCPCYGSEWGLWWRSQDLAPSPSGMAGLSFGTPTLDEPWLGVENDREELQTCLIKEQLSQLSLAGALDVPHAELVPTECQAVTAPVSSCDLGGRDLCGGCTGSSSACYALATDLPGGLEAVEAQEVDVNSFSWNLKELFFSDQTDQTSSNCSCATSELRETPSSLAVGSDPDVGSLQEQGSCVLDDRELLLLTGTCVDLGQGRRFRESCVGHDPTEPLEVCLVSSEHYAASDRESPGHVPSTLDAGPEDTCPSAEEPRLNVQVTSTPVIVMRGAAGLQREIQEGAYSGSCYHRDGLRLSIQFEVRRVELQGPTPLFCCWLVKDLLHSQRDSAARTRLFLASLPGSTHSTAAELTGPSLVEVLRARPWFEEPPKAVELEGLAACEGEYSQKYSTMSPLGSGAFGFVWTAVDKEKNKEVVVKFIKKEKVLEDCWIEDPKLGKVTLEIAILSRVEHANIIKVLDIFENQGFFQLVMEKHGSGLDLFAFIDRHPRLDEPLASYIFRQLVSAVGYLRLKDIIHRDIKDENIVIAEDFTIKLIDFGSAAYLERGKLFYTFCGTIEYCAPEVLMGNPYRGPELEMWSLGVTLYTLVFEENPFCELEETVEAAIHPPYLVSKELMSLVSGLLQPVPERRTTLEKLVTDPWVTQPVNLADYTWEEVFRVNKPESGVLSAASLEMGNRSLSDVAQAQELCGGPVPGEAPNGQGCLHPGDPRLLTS

CN1CCN(c2ccc(OC(F)(F)F)c(Nc3ncc4c(n3)-c3c(c(C(N)=O)nn3CCO)CC4)c2)CC1 [ONVANSERTIB]
inhibition [1]: Active | Activity [2]: 0.06 g | IC50 [3]: 277 nM | Activity [4]: 90% | half-life [5]: 2.7 h | IC50 [6]: > 10000 nM | Activity [7]: 133% | IC50 [8]: 67 nM | Activity [9]: 83% | Activity [10]: Active | IC50 [11]: 96 nM | Activity [12]: Toxic | Activity [13]: 85% | IC50 [14]: > 10000 nM | IC50 [15]: 252 nM | IC50 [16]: 54 nM | Activity [17]: 127% | Time [18]: 79 days | Activity [19]: 129% | Tmax [20]: 3 h | IC50 [21]: 139 nM | IC50 [22]: 87 nM | Activity [23]: 145% | IC50 [24]: 386 nM | IC50 [25]: 43 nM | IC50 [26]: 513 nM | IC50 [27]: > 10000 nM | Activity [28]: 198% | Activity [29]: Toxic | IC50 [30]: 237 nM
